# Assay results reported in ChEMBL document CHEMBL1926572, “Synthesis and evaluation of the substrate activity of C-6 substituted purine ribosides with E. coli purine nucleoside phosphorylase: palladium mediated cross-coupling of organozinc halides with 6-chloropurine nucleosides” (Eur J Med Chem, 2012).
# Active and inactive are the calls of the source. The rule behind the calls is not given here.
# Experiments:
# Escherichia coli = assay: Activity of Escherichia coli PNP assessed per mg of protein at 100 uM by UV spectrometric analysis
# Outline: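 Samples taken at several times; substrate and product resolved by C-18 HPLC (5–50% acetonitrile gradient, NH₄H₂PO₄ pH 4.5) with UV detection. Rate in nmoles/mg/h; mean of at least 2 measurements.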
# CCRF-CEM = assay: Cytotoxicity against human CCRF-CEM cells after 72 hrs by coulter counting; format: functional, cell-based
# SNB-7 = assay: Cytotoxicity against human SNB7 cells assessed as cell viability after 72 hrs by sulforhodamine B assay; format: functional, cell-based; details: SNB-7, 72 h
# Outline: (§1)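 Cells plated and kept at 37 °C with a range of compound concentrations for 72 h of continuous exposure; viability by sulforhodamine B staining, absorbance at 570 nm; concentration inhibiting growth by 50% determined from a single experiment.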
# PC-3 = assay: Cytotoxicity against human PC3 cells assessed as cell viability after 72 hrs by sulforhodamine B assay; format: functional, cell-based; details: PC-3, 72 h; outline: as §1
# CAKI-1 = assay: Cytotoxicity against human Caki1 cells assessed as cell viability after 72 hrs by sulforhodamine B assay; format: functional, cell-based; details: CAKI-1, 72 h; outline: as §1
# NCI-H23 [1] = assay: Antitumor activity against human NCI-H23 cells xenografted in nude mouse assessed as tumor growth inhibition at 33 to 75 mg/kg, ip qd for 9 consecutive days; format: functional, organism-based
# Outline: (§2)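 NCI-H23 tumors grown on the flanks of nude mice; once tumors were about 200 mg, animals received 33, 50 or 75 mg/kg ip daily for 9 consecutive days; tumor growth and body weight followed.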
# ZR-75-1 = assay: Cytotoxicity against human ZR-75-1 cells assessed as cell viability after 72 hrs by sulforhodamine B assay; format: functional, cell-based; details: ZR-75-1, 72 h; outline: as §1
# NCI-H23 [2] = assay: Antitumor activity against human NCI-H23 cells xenografted in nude mouse assessed as tumor growth inhibition at maximum tolerated dose, ip qd for 9 consecutive days; format: functional, organism-based; outline: as §2
# LOX IMVI = assay: Cytotoxicity against human LOXIMVI cells assessed as cell viability after 72 hrs by sulforhodamine B assay; format: functional, cell-based; outline: as §1
# DLD-1 = assay: Cytotoxicity against human DLD1 cells assessed as cell viability after 72 hrs by sulforhodamine B assay; format: functional, cell-based; details: DLD-1, 72 h; outline: as §1
# NCI-H23 [3] = assay: Cytotoxicity against human NCI-H23 cells assessed as cell viability after 72 hrs by sulforhodamine B assay; format: functional, cell-based; details: NCI-H23, 72 h; outline: as §1
# Mus musculus [4] = assay: Toxicity in nude mouse xenografted with human NCI-H23 cells assessed as mortality at 75 mg/kg, ip qd for 9 consecutive days; format: organism-based; design: dose 75 mg/kg, route intraperitoneal; details: in vivo
# Outline: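 NCI-H23 tumours grown subcutaneously on the flanks of nude mice. Dosing began once tumours reached about 200 mg: 33, 50 or 75 mg/kg given ip once daily for 9 consecutive days. Tumour growth, deaths and body-weight loss were recorded.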
# Mus musculus [5] = assay: Toxicity in nude mouse xenografted with human NCI-H23 cells assessed as decrease in body weight at 75 mg/kg, ip qd for 9 consecutive days; format: organism-based; design: dose 75 mg/kg, route intraperitoneal; scale not given: the % may be the effect or the level left; details: in vivo; outline: as §2
structure (smiles),measurement,setting,value
Cc1ncnc2c1ncn2[C@H]1C[C@H](O)[C@@H](CO)O1,Activity,Escherichia coli,461000 nmol/h
OC[C@H]1O[C@@H](n2cnc3c(C4CCCC4)ncnc32)[C@H](O)[C@@H]1O,IC50,CCRF-CEM,16 µM
same,Activity,Escherichia coli,42000 nmol/h
OC[C@H]1O[C@@H](n2cnc3c(C4CC4)ncnc32)[C@H](O)[C@@H]1O,IC50,SNB-7,33 µM
same,IC50,PC-3,67 µM
same,IC50,CCRF-CEM,1 µM
same,IC50,CAKI-1,> 200 µM
same,growth inhibition (GI),NCI-H23 [1],inactive
same,IC50,ZR-75-1,23 µM
same,growth inhibition (GI),NCI-H23 [2],inactive
same,IC50,LOX IMVI,> 200 µM
same,IC50,DLD-1,170 µM
same,Activity,Escherichia coli,51000 nmol/h
same,IC50,NCI-H23 [3],1 µM
same,Activity,Mus musculus [4],Toxic
CCc1ncnc2c1ncn2[C@@H]1O[C@H](CO)[C@@H](O)[C@H]1O,IC50,CCRF-CEM,0.72 µM
same,Activity,Escherichia coli,69000 nmol/h
Nc1nc(F)nc2c1ncn2[C@@H]1O[C@H](CO)[C@@H](O)[C@@H]1O,Activity,Escherichia coli,1300 nmol/h
CCCc1ncnc2c1ncn2[C@@H]1O[C@H](CO)[C@@H](O)[C@H]1O,IC50,CCRF-CEM,6.8 µM
same,Activity,Escherichia coli,72000 nmol/h
Cc1ncnc2c1ncn2[C@@H]1O[C@H](CO)[C@@H](O)[C@@H]1O,IC50,CCRF-CEM,> 130 µM
same,Activity,Escherichia coli,14 nmol/h
CCCCc1ncnc2c1ncn2[C@@H]1O[C@H](CO)[C@@H](O)[C@H]1O,IC50,CCRF-CEM,49 µM
same,Activity,Escherichia coli,86000 nmol/h
OC[C@H]1O[C@@H](n2cnc3c(C4CCC4)ncnc32)[C@H](O)[C@@H]1O,IC50,CCRF-CEM,7 µM
same,Activity,Escherichia coli,63000 nmol/h
Nc1ncnc2c1ncn2[C@@H]1O[C@H](CO)[C@@H](O)[C@H]1O,Activity,Escherichia coli,398000 nmol/h
OC[C@H]1O[C@@H](n2cnc3c(-c4cccs4)ncnc32)[C@H](O)[C@@H]1O,IC50,SNB-7,10 µM
same,IC50,PC-3,0.9 µM
same,IC50,CCRF-CEM,0.09 µM
same,IC50,CAKI-1,30 µM
same,growth inhibition (GI),NCI-H23 [1],inactive
same,IC50,ZR-75-1,0.3 µM
same,Activity,Mus musculus [5],14%
same,growth inhibition (GI),NCI-H23 [2],inactive
same,IC50,LOX IMVI,0.3 µM
same,IC50,DLD-1,0.9 µM
same,Activity,Escherichia coli,9900 nmol/h
same,IC50,NCI-H23 [3],0.6 µM
Cc1ncnc2c1ncn2[C@@H]1O[C@H](CO)[C@@H](O)[C@H]1O,IC50,CCRF-CEM,0.02 µM
same,Activity,Escherichia coli,84000 nmol/h
CC(C)Cc1ncnc2c1ncn2[C@@H]1O[C@H](CO)[C@@H](O)[C@H]1O,IC50,CCRF-CEM,> 130 µM
same,Activity,Escherichia coli,79000 nmol/h
OC[C@H]1O[C@@H](n2cnc3c(-c4ccccc4)ncnc32)[C@H](O)[C@@H]1O,IC50,SNB-7,31 µM
same,IC50,PC-3,1.2 µM
same,IC50,CCRF-CEM,0.62 µM
same,IC50,CAKI-1,31 µM
same,IC50,ZR-75-1,1.2 µM
same,IC50,LOX IMVI,6.2 µM
same,IC50,DLD-1,6 µM
same,Activity,Escherichia coli,21000 nmol/h
same,IC50,NCI-H23 [3],1.2 µM
